From ChEMBL document CHEMBL5126614 (ACS Med Chem Lett, 2022)
Calls of active or inactive are those of the source. The calls are words filed in the database; no cut-off is given here.

Columns and labels:
Rhesus monkey [1] = assay: Anti-obesity activity in type 2 diabetes rhesus monkey model assessed as reduction in body weight at 30 ug/kg, sc qd for 2 weeks and measured during second week of dosing relative to control; type: functional, Macaca mulatta; set-up: scale not given: the % may be the effect or the level left; settings: dose 30 µg/kg
Rhesus monkey [2] = assay: Anti-obesity activity in type 2 diabetes rhesus monkey model assessed as reduction in body weight at 30 ug/kg, sc qd for 3 weeks and measured during third week of dosing relative to control; type: functional, Macaca mulatta; set-up: scale not given: the % may be the effect or the level left; settings: dose 30 µg/kg
Rhesus monkey [3] = assay: Anti-obesity activity in type 2 diabetes rhesus monkey model assessed as reduction in body weight at 30 ug/kg, sc qd for 1 week and measured during 1 week relative to control; type: functional, Macaca mulatta; set-up: scale not given: the % may be the effect or the level left; settings: dose 30 µg/kg, time 1 weeks
Rhesus monkey [4] = assay: Anti-obesity activity in type 2 diabetes rhesus monkey model assessed as reduction in cumulative food intake at 30 ug/kg, sc qd for 3 weeks and measured daily for 21 days relative to baseline; type: functional, Macaca mulatta; set-up: scale not given: the % may be the effect or the level left; settings: dose 30 µg/kg
Rhesus monkey [5] = assay: Antidiabetic activity in type 2 diabetes rhesus monkey model assessed as corrected fasting glucose level at 30 ug/kg, sc qd for 3 weeks and measured on day 22 by intravenous glucose tolerance test; type: functional, Macaca mulatta; settings: dose 30 µg/kg, time 22 day
Summary of the method: (§1)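 Type 2 diabetic rhesus monkeys received daily dosing for 3 weeks, alongside vehicle and a liraglutide benchmark at 30 μg/kg. Fasting plasma glucose was compared with baseline or vehicle, and fasting insulin with vehicle.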

Rhesus monkey [6] = assay: Anti-obesity activity in type 2 diabetes rhesus monkey model assessed as weight loss at 30 ug/kg, sc qd for 3 weeks relative to control; type: functional, Macaca mulatta; settings: dose 30 µg/kg
[7] = Tmax in Wistar-Han rat at 0.2 mg/kg, sc by LC-MS analysis; type: ADME, organism-based; settings: in vivo
Summary of the method: (§2)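 Single IV or SC dose in male Wistar Han naïve rats and in rhesus monkeys, n = 3 animals per group. Peptide formulated in mannitol buffer (5% mannitol, 5 mM sodium phosphate, pH 8). Plasma concentration–time profiles were measured and peptide levels quantified by LCMS assay.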

[8] = Toxicity in rhesus monkey; set-up: species or system Macaca mulatta; settings: in vivo
[9] = Toxicity in rat; settings: in vivo
Rhesus monkey [10] = assay: Anti-obesity activity in type 2 diabetes rhesus monkey model assessed as increase in fasting ketone beta-hydroxybutyrate level at 3 ug/kg, sc qd for 3 weeks and measured on day 22 relative to control; settings: dose 3 µg/kg, time 22 day
Dipeptidyl peptidase 4 = Dipeptidyl peptidase 4 (Homo sapiens, UniProt P27487); assay: Stability of compound assessed as DPP4 (unknown origin)-mediated hydrolysis; type: ADME
Summary of the method: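 Peptide incubated overnight at 37 °C with DPP-IV enzyme. Stability judged by receptor bioactivity measured after incubation.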

[11] = Agonist activity at rhesus monkey GCGR; set-up: species or system Macaca mulatta
[12] = Bioavailability in rhesus monkey at 0.05 mg/kg, sc by LC-MS analysis; type: ADME, organism-based, Macaca mulatta; settings: in vivo; summary of the method: as §2
[13] = Bioavailability in Wistar-Han rat at 0.2 mg/kg, sc by LC-MS analysis; type: ADME, organism-based; settings: in vivo; summary of the method: as §2
[14] = Terminal half life in rhesus monkey at 0.01 mg/kg, iv by LC-MS analysis; type: ADME, organism-based, Macaca mulatta; settings: in vivo, read-out: beta t1/2 (converted); summary of the method: as §2
[15] = Plasma clearance in rhesus monkey at 0.01 mg/kg, iv by LC-MS analysis; type: ADME, organism-based, Macaca mulatta; summary of the method: as §2
Rhesus monkey [16] = assay: Anti-obesity activity in type 2 diabetes rhesus monkey model assessed as increase in FGF21 expression at 3 ug/kg, sc qd for 3 weeks and measured on day 22 relative to baseline; type: functional, Macaca mulatta; settings: dose 3 µg/kg, time 22 day
Rhesus monkey [17] = assay: Potency index, ratio of compound to liraglutide anti-obesity activity in type 2 diabetes rhesus monkey model assessed as […] in FGF21 expression; type: functional, Macaca mulatta
[18] = Volume of distribution at steady state in Wistar-Han rat at 0.1 mg/kg, iv by LC-MS analysis; type: ADME, organism-based; settings: in vivo, read-out: Vdss; summary of the method: as §2
[19] = Cmax in Wistar-Han rat at 0.2 mg/kg, sc by LC-MS analysis; type: ADME, organism-based; set-up: dose 0.2 mg/kg, route sc; settings: in vivo; summary of the method: as §2
[20] = AUC (0 to infinity) in Wistar-Han rat at 0.2 mg/kg, sc by LC-MS analysis; type: ADME, organism-based; set-up: time infinity, dose 0.2 mg/kg, route sc; settings: in vivo; summary of the method: as §2
[21] = AUC (0 to infinity) in rhesus monkey at 0.05 mg/kg, sc by LC-MS analysis; type: ADME, organism-based, Macaca mulatta; set-up: time infinity, dose 0.05 mg/kg, route sc; settings: in vivo; summary of the method: as §2
[22] = Solubility of compound at pH 8; type: physicochemical; settings: buffer
Rhesus monkey [23] = assay: Anti-obesity activity in type 2 diabetes rhesus monkey model assessed as increase in free fatty acid level at 3 ug/kg, sc qd for 3 weeks and measured on day 22 relative to control; type: functional, Macaca mulatta; settings: dose 3 µg/kg, time 22 day
Rhesus monkey [24] = assay: Antidiabetic activity in type 2 diabetes rhesus monkey model assessed as increase in total adiponectin level at 3 ug/kg, sc qd for 3 weeks and measured on day 22; settings: Macaca mulatta, dose 3.0 µg/kg, time 22.0 day
Rhesus monkey [25] = assay: Antidiabetic activity in type 2 diabetes rhesus monkey model assessed as reduction in fasting insulin level at 3 ug/kg, sc qd for 3 weeks and measured on day 22 relative to control; type: functional, Macaca mulatta; set-up: scale not given: the % may be the effect or the level left; settings: dose 3 µg/kg, time 22 day; summary of the method: as §1
[26] = Cmax in rhesus monkey at 0.05 mg/kg, sc by LC-MS analysis; type: ADME, organism-based, Macaca mulatta; set-up: dose 0.05 mg/kg, route sc; settings: in vivo; summary of the method: as §2
[27] = Volume of distribution at steady state in rhesus monkey at 0.01 mg/kg, iv by LC-MS analysis; type: ADME, organism-based, Macaca mulatta; settings: in vivo, read-out: Vdss; summary of the method: as §2
Rhesus monkey [28] = assay: Antidiabetic activity in type 2 diabetes rhesus monkey model assessed as HOMA-IR at 3 ug/kg, sc qd for 3 weeks and measured on day 22 (reference value: 9.6 +/- 1.9); type: functional, Macaca mulatta; settings: dose 3 µg/kg, time 22 day
[29] = Tmax in rhesus monkey at 0.05 mg/kg, sc by LC-MS analysis; type: ADME, organism-based, Macaca mulatta; settings: in vivo; summary of the method: as §2
Rhesus monkey [30] = assay: Anti-obesity activity in type 2 diabetes rhesus monkey model assessed as weight loss at 3 ug/kg, sc qd for 3 weeks relative to control; type: functional, Macaca mulatta; settings: dose 3 µg/kg
[31] = Elimination half life in Wistar-Han rat at 0.1 mg/kg, iv by LC-MS analysis; type: ADME, organism-based; settings: in vivo, read-out: beta t1/2 (converted); summary of the method: as §2
Homo sapiens = organism: Homo sapiens; assay: Selectivity ratio of EC50 for human GCGR expressed in frozen cells to EC50 for human GLP1R expressed in frozen cells; type: cell-based
Rhesus monkey [32] = assay: Potency index, ratio of compound to liraglutide anti-obesity activity in type 2 diabetes rhesus monkey model assessed as reduction in body weight; type: functional, Macaca mulatta
[33] = Solubility of compound at pH 7; type: physicochemical; settings: buffer
[34] = Agonist activity at rhesus monkey GLP1R; set-up: species or system Macaca mulatta
Macaca mulatta = organism: Macaca mulatta; assay: Selectivity ratio of EC50 for rhesus monkey GCGR to EC50 for rhesus monkey GLP1R
[35] = AUC (0 to infinity) in Wistar-Han rat at 0.1 mg/kg, iv by LC-MS analysis; type: ADME, organism-based; set-up: time infinity, dose 0.1 mg/kg, route iv; settings: in vivo; summary of the method: as §2
[36] = Plasma clearance in Wistar-Han rat at 0.1 mg/kg, iv by LC-MS analysis; type: ADME, organism-based; summary of the method: as §2
Rhesus monkey [37] = assay: Antidiabetic activity in type 2 diabetes rhesus monkey model assessed as reduction in fasting glucose level at 3 ug/kg, sc qd for 3 weeks and measured on day 22 by intravenous glucose tolerance test; type: functional, organism-based; settings: Macaca mulatta, dose 3.0 µg/kg, time 22.0 day; summary of the method: as §1
Rhesus monkey [38] = assay: Anti-obesity activity in type 2 diabetes rhesus monkey model assessed as reduction in cumulative food intake at 3 ug/kg, sc qd for 3 weeks and measured daily for 21 days relative to baseline; type: functional, Macaca mulatta; set-up: scale not given: the % may be the effect or the level left; settings: dose 3 µg/kg
[39] = Solubility of compound at pH 3 to 5; type: physicochemical; settings: buffer
[40] = AUC (0 to infinity) in rhesus monkey at 0.01 mg/kg, iv by LC-MS analysis; type: ADME, organism-based, Macaca mulatta; set-up: time infinity, dose 0.01 mg/kg, route iv; settings: in vivo; summary of the method: as §2

Chain of Dipeptidyl peptidase 4 (P27487 whole entry): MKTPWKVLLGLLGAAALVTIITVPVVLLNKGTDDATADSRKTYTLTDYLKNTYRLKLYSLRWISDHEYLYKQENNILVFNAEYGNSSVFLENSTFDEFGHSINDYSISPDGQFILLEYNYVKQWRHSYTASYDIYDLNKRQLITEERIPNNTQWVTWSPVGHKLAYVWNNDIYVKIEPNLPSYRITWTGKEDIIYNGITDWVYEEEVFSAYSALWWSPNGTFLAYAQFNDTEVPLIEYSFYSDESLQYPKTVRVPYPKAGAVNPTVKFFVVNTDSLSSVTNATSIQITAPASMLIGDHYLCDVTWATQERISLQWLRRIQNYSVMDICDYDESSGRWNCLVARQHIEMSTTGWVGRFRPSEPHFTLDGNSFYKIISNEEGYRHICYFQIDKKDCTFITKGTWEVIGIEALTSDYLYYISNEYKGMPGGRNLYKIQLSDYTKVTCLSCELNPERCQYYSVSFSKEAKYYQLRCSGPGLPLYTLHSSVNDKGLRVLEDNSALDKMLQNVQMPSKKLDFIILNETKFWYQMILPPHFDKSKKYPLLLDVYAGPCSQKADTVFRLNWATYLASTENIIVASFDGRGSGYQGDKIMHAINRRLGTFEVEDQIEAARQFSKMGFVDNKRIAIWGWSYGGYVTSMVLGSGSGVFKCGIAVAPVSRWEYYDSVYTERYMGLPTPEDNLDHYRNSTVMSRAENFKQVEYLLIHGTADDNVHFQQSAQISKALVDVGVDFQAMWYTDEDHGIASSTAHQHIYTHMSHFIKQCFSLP

Compound `CCCCCCCCCCCCCCCC(=O)N[C@@H](CCC(=O)NCCCC[C@H](NC(=O)[C@H](C)NC(=O)[C@H](C)NC(=O)[C@H](CCC(N)=O)NC(=O)CNC(=O)[C@H](CCC(=O)O)NC(=O)[C@H](CC(C)C)NC(=O)[C@H](Cc1ccc(O)cc1)NC(=O)[C@H](CO)NC(=O)[C@H](CO)NC(=O)[C@@H](NC(=O)[C@H](CC(=O)O)NC(=O)[C@H](CO)NC(=O)[C@@H](NC(=O)[C@H](Cc1ccccc1)NC(=O)[C@@H](NC(=O)CNC(=O)[C@H](CCC(=O)O)NC(=O)[C@H](C)NC(=O)[C@@H](N)Cc1cnc[nH]1)[C@@H](C)O)[C@@H](C)O)C(C)C)C(=O)N[C@@H](CCC(=O)O)C(=O)N[C@@H](Cc1ccccc1)C(=O)N[C@H](C(=O)N[C@@H](C)C(=O)N[C@@H](Cc1c[nH]c2ccccc12)C(=O)N[C@@H](CC(C)C)C(=O)N[C@H](C(=O)N[C@@H](CCCNC(=N)N)C(=O)NCC(=O)N[C@@H](CCCNC(=N)N)C(=O)NCC(=O)O)C(C)C)[C@@H](C)CC)C(=O)O` [LIRAGLUTIDE] has an Activity (Rhesus monkey [1]) of 1%, an Activity (Rhesus monkey [2]) of 0.6% and an Activity (Rhesus monkey [3]) of 1.7%. The Activity (Rhesus monkey [4]) was 32%, the Activity (Rhesus monkey [5]) was 30 mg/dL and the Activity (Rhesus monkey [6]) was 3.3%.
For `CCCCCCCCCCCCCCCC(=O)N[C@@H](CCC(=O)N[C@@H](CCC(=O)NCCCC[C@H](NC(=O)[C@H](CC(=O)O)NC(=O)[C@H](CO)NC(=O)[C@@H](NC(=O)[C@H](Cc1ccccc1)NC(=O)[C@@H](NC(=O)CNC(=O)[C@H](CCC(N)=O)NC(=O)[C@@H](CO)NC(=O)[C@@H](N)Cc1cnc[nH]1)[C@@H](C)O)[C@@H](C)O)C(=O)N[C@@H](CO)C(=O)N[C@@H](CCCCN)C(=O)N[C@@H](Cc1ccc(O)cc1)C(=O)N[C@@H](CC(C)C)C(=O)N[C@@H](CC(=O)O)C(=O)N[C@@H](C)C(=O)N[C@@H](CCCNC(=N)N)C(=O)N[C@@H](C)C(=O)N[C@@H](C)C(=O)N[C@@H](CCC(N)=O)C(=O)N[C@@H](CC(=O)O)C(=O)N[C@@H](Cc1ccccc1)C(=O)N[C@H](C(=O)N[C@@H](CCC(N)=O)C(=O)N[C@@H](Cc1c[nH]c2ccccc12)C(=O)N[C@@H](CC(C)C)C(=O)N[C@@H](CC(C)C)C(=O)N[C@@H](CC(=O)O)C(=O)N[C@H](C(N)=O)[C@@H](C)O)C(C)C)C(=O)O)C(=O)O`, the Tmax [7] was 5.3 h, the Activity [8] was “Non-Toxic” and the Activity [9] was “Non-Toxic”. For the same compound, the “fold change (FC)” value (Rhesus monkey [10]) was 4, the Stability (Dipeptidyl peptidase 4) was “Stable” and the EC50 [11] was 7 pM. The bioavailability [12] was 63%, the bioavailability [13] was 18% and the half-life [14] was 960 min. For the same compound, the clearance [15] was 0.12 mL/min/kg, the “fold change (FC)” value (Rhesus monkey [16]) was greater than 3 and the “fold change (FC)” value (Rhesus monkey [17]) was greater than 3. The Vd [18] was 0.1 L/kg, the Cmax [19] was 25 nM and the AUC(0-inf) [20] was 0.37 µM·h. The AUC(0-inf) [21] was 1.25 µM·h, the solubility [22] was greater than 80 mg/mL and the Activity (Rhesus monkey [23]) was 63%. The Activity (Rhesus monkey [24]) was “Active”, the Activity (Rhesus monkey [25]) was 50% and the Cmax [26] was 30 nM. The Vd [27] was 0.16 L/kg, the Activity (Rhesus monkey [28]) was 9.6 and the Tmax [29] was 18 h. For the same compound, the Activity (Rhesus monkey [30]) was 7.6%, the half-life [31] was 180 min and the Ratio EC50 (Homo sapiens) was 0.9. For the same compound, the “fold change (FC)” value (Rhesus monkey [32]) was 2, the solubility [33] was greater than 20 mg/mL and the EC50 [34] was 9 pM. It also gave a Ratio EC50 (Macaca mulatta) of 0.8, an AUC(0-inf) [35] of 1.05 µM·h and a clearance [36] of 0.42 mL/min/kg. The Activity (Rhesus monkey [37]) was “Active”, the Activity (Rhesus monkey [38]) was 30% and the solubility [39] was “Insoluble”. It also gave an AUC(0-inf) [40] of 0.4 µM·h.
